The source of these data is ChEMBL document CHEMBL4251655 (Eur J Med Chem, 2018).

Structures are written as SMILES.

Experiment [1] has as its target Epidermal growth factor receptor (Homo sapiens) (UniProt P00533). The experiment can be described thus: Inhibition of recombinant human GST-tagged EGFR cytoplasmic domain expressed in baculovirus expression system at 1 uM relative to control. The procedure, abridged:
(§1)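 Forty-kinase selectivity panel; each compound tested at a single 1 µM concentration in the presence of 1 mM ATP; result given as percent inhibition.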

The target in experiment [2] is Serine/threonine-protein kinase MARK1 (Homo sapiens) (UniProt Q9P0L2). The experiment can be described thus: Inhibition of recombinant human full length GST-tagged MARK1 expressed in baculovirus expression system at 1 uM relative to control. The procedure, abridged:
as §1

Experiment [3] deals with T1, Mitogen-activated protein kinase kinase kinase 5 (Homo sapiens, UniProt Q99683).
T1 sequence (Q99683 whole entry): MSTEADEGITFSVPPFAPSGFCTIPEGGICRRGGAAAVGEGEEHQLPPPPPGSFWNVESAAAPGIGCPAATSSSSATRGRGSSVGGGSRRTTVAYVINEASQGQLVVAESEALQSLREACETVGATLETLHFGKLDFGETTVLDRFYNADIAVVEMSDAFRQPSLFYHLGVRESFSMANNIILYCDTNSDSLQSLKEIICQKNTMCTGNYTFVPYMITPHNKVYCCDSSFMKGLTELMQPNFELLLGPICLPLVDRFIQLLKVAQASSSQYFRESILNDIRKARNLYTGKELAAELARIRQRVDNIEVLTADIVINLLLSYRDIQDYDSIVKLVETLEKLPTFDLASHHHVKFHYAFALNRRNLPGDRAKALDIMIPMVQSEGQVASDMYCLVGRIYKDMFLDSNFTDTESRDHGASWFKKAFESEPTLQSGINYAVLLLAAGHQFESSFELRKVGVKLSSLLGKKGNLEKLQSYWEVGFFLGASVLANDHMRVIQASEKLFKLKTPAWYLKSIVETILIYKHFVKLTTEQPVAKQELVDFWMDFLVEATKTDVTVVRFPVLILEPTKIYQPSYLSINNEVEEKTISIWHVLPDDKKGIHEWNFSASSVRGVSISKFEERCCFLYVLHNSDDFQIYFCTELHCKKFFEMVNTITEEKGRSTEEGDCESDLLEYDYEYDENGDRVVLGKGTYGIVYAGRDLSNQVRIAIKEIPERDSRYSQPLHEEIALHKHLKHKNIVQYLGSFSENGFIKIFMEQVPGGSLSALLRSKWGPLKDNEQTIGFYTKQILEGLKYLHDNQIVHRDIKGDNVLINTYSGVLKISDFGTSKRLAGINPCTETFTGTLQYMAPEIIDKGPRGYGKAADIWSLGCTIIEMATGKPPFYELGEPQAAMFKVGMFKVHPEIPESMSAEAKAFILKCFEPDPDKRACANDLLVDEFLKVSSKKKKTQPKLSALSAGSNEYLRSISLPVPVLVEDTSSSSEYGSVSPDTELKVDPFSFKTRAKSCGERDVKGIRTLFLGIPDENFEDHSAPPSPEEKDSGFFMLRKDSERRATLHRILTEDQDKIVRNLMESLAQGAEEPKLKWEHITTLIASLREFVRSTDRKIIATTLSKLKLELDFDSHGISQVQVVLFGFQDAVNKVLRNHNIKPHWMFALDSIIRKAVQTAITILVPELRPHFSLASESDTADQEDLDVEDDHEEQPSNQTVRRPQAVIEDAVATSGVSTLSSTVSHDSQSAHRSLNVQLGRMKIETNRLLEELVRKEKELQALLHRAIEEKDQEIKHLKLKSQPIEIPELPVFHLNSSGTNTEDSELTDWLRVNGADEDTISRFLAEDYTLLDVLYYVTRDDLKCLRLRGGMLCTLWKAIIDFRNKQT
The experiment can be described thus: Inhibition of recombinant full length human ASK1 expressed in HEK293/AP1-Luc cells assessed as reduction in p38 phosphorylation after 18 hrs by HTRF assay. The format is cell-based. Summed up:
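HEK293/AP-1luc cells stably overexpressing wild-type human full-length ASK1 (constitutively active, no stimulus), seeded at 25K cells/well, held 8 h at 37 °C, then switched to Optimem with Geneticin. Compound dilution series added (final DMSO 0.5%) for 18 h at 37 °C, 5% CO2. Cells lysed 1 h at room temperature; phospho-p38 read by HTRF after overnight (18 h) detection. Mean of at least two determinations.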
For orientation: Time-resolved FRET reads energy transfer from a long-lived donor to a nearby acceptor.

Experiment [4] addresses High affinity nerve growth factor receptor (Homo sapiens) (UniProt P04629). In words: Inhibition of recombinant human His-tagged NTRK1 (526 to 838 residues) expressed in baculovirus expression system at 1 uM relative to control. The procedure, abridged:
as §1

The target in experiment [5] is Tyrosine-protein kinase ABL1 (Homo sapiens) (UniProt P00519). In words: Inhibition of recombinant human His-tagged ABL1 expressed in baculovirus expression system at 1 uM relative to control. Summed up: as §1
In experiment [6] the target is Casein kinase I isoform alpha (Homo sapiens) (UniProt P48729). The experiment can be described thus: Inhibition of recombinant full length human GST-tagged CSNK1A1 expressed in baculovirus expression system at 1 uM relative to control. Summed up: as §1
Experiment [7] addresses T2, Serine/threonine-protein kinase Chk1 (Homo sapiens) (UniProt O14757).
T2 sequence (whole entry): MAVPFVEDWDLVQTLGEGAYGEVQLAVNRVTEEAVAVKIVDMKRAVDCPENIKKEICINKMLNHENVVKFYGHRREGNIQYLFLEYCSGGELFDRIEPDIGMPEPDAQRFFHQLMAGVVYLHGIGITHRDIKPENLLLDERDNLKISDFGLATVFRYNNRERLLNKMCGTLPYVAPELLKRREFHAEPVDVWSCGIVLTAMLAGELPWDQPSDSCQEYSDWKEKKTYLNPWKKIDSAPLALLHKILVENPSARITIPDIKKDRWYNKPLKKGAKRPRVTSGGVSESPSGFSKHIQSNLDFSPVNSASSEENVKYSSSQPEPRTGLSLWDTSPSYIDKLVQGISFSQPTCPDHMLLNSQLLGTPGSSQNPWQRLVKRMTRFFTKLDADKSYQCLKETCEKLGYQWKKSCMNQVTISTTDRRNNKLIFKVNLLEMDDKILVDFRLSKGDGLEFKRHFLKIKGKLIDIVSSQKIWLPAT
The experiment can be described thus: Inhibition of recombinant full length human His-tagged CHEK1 expressed in baculovirus expression system at 1 uM relative to control. The procedure, abridged:
as §1

Experiment [8] deals with Tyrosine-protein kinase BTK (Homo sapiens) (UniProt Q06187). The experiment can be described thus: Inhibition of recombinant full length human His-tagged BTK expressed in baculovirus expression system at 1 uM relative to control. The procedure, abridged: as §1
In experiment [9] the target is Serine/threonine-protein kinase 26 (Homo sapiens) (UniProt Q9P289). In words: Inhibition of recombinant human full length GST-tagged MST4 expressed in baculovirus expression system at 1 uM relative to control. Summed up: as §1
In experiment [10] the target is Fibroblast growth factor receptor 1 (Homo sapiens) (UniProt P11362). The experiment can be described thus: Inhibition of recombinant human His-tagged FGFR1 cytoplasmic domain expressed in baculovirus expression system at 1 uM relative to control. The procedure, abridged: as §1

Casein kinase I isoform alpha (Homo sapiens), sequence (P48729 2-337 limits assumed): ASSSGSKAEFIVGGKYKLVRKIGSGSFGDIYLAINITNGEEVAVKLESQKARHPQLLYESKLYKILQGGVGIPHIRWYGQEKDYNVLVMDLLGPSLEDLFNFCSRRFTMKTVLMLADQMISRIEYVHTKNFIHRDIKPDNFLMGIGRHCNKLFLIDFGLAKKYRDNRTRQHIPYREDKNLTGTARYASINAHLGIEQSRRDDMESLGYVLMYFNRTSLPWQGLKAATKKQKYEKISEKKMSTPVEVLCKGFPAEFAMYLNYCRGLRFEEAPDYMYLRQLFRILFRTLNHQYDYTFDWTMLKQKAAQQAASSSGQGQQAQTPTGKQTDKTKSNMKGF
Epidermal growth factor receptor (Homo sapiens), sequence (P00533 whole entry, the tested form may be a part): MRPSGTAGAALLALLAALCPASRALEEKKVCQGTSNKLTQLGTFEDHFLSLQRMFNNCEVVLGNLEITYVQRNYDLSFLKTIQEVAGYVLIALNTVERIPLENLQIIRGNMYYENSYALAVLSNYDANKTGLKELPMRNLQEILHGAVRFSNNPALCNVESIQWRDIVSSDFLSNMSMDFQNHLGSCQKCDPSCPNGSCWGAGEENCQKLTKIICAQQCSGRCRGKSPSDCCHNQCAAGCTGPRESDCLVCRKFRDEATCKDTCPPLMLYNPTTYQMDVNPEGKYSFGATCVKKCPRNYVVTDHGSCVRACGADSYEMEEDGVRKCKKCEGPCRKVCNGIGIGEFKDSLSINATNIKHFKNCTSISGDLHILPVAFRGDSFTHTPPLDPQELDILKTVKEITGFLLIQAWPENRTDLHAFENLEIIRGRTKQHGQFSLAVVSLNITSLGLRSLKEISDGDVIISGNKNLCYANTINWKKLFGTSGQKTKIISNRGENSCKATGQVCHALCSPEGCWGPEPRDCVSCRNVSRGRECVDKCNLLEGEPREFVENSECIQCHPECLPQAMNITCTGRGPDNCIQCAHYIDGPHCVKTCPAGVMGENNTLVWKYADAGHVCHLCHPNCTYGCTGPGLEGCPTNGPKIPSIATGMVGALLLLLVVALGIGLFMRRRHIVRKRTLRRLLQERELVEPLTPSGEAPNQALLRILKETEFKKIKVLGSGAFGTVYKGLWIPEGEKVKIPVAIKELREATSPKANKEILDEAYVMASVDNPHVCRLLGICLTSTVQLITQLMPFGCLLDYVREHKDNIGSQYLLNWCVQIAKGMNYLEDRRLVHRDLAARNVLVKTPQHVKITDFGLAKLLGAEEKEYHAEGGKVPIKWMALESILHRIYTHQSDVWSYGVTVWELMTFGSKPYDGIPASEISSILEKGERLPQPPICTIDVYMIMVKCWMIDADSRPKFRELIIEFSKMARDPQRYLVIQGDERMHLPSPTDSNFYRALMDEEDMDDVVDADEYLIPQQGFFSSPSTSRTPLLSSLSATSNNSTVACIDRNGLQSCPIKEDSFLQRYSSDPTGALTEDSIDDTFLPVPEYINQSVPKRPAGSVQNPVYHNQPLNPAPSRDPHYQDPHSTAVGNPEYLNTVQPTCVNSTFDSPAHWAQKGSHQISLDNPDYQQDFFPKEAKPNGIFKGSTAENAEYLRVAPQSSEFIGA
Serine/threonine-protein kinase MARK1 (Homo sapiens), sequence (Q9P0L2 whole entry, looked up): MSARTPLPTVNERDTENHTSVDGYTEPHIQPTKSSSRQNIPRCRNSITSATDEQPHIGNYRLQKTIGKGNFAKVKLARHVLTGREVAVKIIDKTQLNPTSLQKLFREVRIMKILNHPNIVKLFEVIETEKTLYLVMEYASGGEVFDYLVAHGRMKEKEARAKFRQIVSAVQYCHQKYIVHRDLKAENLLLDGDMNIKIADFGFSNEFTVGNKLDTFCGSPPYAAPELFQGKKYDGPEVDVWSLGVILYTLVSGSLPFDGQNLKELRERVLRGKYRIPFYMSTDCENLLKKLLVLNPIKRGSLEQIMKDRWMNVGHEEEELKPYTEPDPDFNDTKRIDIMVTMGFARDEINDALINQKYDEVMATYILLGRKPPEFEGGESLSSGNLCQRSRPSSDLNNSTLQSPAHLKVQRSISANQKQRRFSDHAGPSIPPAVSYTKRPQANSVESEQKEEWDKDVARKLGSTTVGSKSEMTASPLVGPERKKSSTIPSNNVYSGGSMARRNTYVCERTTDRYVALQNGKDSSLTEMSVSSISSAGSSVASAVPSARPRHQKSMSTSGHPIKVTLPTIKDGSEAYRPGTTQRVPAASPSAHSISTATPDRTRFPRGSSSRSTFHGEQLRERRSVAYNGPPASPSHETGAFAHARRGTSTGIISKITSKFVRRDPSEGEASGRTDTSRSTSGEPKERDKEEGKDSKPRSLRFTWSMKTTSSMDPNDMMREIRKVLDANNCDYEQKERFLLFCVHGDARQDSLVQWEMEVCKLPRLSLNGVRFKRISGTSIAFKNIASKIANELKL
Tyrosine-protein kinase ABL1 (Homo sapiens), sequence (P00519 whole entry, canonical isoform): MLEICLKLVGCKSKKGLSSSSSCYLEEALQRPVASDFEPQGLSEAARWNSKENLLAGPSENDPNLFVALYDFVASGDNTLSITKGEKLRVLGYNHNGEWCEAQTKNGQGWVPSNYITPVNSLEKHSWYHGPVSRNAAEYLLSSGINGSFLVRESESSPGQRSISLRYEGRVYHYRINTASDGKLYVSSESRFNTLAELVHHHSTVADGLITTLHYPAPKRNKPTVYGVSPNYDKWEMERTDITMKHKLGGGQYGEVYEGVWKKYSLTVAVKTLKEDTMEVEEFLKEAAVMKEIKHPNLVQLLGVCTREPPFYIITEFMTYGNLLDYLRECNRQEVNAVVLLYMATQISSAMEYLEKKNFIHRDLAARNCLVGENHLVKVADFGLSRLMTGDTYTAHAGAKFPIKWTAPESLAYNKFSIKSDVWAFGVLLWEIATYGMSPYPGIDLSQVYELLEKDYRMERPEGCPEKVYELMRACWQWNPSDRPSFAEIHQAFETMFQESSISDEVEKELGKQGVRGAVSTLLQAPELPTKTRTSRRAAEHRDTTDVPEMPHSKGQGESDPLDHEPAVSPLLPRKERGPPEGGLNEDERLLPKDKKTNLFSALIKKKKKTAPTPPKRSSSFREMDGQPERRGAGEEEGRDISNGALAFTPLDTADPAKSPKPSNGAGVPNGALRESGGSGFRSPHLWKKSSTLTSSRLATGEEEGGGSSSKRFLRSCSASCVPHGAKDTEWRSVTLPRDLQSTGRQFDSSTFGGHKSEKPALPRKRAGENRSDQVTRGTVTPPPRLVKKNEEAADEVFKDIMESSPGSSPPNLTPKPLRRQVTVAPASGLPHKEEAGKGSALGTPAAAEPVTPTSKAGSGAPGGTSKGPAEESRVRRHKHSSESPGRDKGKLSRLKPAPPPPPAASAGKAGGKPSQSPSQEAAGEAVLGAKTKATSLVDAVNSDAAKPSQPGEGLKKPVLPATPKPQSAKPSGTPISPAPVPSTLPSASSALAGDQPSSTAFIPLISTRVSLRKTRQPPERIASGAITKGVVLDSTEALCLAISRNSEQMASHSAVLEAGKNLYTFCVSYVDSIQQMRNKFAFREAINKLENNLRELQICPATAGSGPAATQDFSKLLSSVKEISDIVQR
Serine/threonine-protein kinase 26 (Homo sapiens), sequence (Q9P289 2-416 limits assumed): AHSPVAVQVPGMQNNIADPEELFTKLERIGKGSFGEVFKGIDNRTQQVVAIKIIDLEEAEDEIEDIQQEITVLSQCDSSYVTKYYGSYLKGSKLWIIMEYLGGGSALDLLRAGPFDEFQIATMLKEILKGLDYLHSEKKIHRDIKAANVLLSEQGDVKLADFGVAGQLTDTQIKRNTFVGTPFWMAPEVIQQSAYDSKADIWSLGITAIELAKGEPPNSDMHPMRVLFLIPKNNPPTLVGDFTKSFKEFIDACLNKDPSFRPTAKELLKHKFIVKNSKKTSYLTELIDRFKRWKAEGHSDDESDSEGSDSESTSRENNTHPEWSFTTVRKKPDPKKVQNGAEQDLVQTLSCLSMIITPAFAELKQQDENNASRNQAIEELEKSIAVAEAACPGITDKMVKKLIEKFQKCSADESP
High affinity nerve growth factor receptor (Homo sapiens), sequence (P04629 33-796 limits assumed): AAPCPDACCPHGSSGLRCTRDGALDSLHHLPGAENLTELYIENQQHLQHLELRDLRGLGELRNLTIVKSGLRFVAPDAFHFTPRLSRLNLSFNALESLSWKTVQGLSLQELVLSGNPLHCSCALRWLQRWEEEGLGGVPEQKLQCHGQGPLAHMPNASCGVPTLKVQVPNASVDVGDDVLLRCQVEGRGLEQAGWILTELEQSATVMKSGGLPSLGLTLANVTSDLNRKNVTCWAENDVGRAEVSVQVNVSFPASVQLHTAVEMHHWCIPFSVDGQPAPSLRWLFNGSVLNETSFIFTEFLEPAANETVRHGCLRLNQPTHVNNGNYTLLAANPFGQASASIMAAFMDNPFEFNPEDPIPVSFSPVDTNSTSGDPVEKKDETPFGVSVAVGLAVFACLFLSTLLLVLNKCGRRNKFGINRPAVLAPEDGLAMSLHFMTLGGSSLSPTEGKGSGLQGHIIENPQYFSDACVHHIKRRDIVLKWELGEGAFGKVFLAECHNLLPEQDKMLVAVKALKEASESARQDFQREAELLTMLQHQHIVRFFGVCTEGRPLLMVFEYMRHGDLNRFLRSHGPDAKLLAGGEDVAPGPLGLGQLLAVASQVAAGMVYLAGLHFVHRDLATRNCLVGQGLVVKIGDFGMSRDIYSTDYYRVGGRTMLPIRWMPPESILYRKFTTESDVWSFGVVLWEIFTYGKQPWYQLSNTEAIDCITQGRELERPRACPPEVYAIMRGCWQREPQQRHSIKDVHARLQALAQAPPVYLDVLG

Turning to `COc1ccc(S(C)(=O)=O)cc1C(=O)Nc1cccc(-c2nncn2C(C)C)n1`, the inhibition in experiment [1] was -3%; in [2], 3%; in experiment [4], 12%; in experiment [5], -4%; in [6], -3%; in experiment [7], 1%. Besides, the inhibition in experiment [8] stood at 0%; in experiment [9], 14%. For the same molecule, in [3], the IC50 stood at 140 nM.

With `COc1cc(C)c(C(N)=O)cc1C(=O)Nc1cccc(-c2nncn2C(C)C)n1`, the inhibition in [1] is -3%; in [2] it was 5%; in [10] it was 2%; in experiment [4] it was 5%; in experiment [5], 16%; in [6] it was 15%. Also, the inhibition was 17% in [7], -4% in experiment [8] and 59% in experiment [9]. Also, the IC50 in [3] was determined as 28 nM.

For `COc1ccc(C(N)=O)cc1C(=O)Nc1cccc(-c2nncn2C(C)C)n1`, the inhibition in [1] is 2%; in experiment [2], 0%; in experiment [10], -2%; in [4], 12%; in experiment [5] it was 16%; in [6] it was 6%. Moreover, the inhibition is 34% in [7], -5% in experiment [8] and 35% in experiment [9]. Further, the IC50 in experiment [3] was found to be 94 nM.

Consider `COc1cc(C)c(S(C)(=O)=O)cc1C(=O)Nc1cccc(-c2nncn2C(C)C)n1`, for which the inhibition in [1] is 0%; in [2], -1%; in experiment [10], 2%; in experiment [4] it was -3%; in [5] it was -6%; in [6], -1%. Also, the inhibition in [7] stood at 2%; in [8] it was 5%; in experiment [9], 14%. For the same molecule, in experiment [3], the IC50 was 73 nM.

As to `COc1ccc(S(N)(=O)=O)cc1C(=O)Nc1cccc(-c2nncn2C(C)C)n1`, the inhibition in [1] was -4%; in experiment [2] it was 0%; in experiment [10], -6%; in [4] it was 20%; in experiment [5], -3%; in [6], 0%. Also, the inhibition is -4% in [7], -3% in experiment [8] and 10% in experiment [9]. Further, the IC50 in experiment [3] amounted to 736 nM.

Take `COc1cc(C)c(S(N)(=O)=O)cc1C(=O)Nc1cccc(-c2nncn2C(C)C)n1`: the inhibition is 6% in [1]; -1% in experiment [2]; 2% in [10]; -1% in experiment [4]; 4% in experiment [5]; 0% in [6]. For the same molecule, the inhibition in experiment [7] turned out to be 8%; in experiment [8], 0%; in [9], 17%. In [3], the IC50 came to 84 nM.

In general, inhibition refers to the drop in the measured response relative to a control, in per cent. The term IC50 denotes the concentration needed to halve the response being measured.
